Activity calls are given as the source filed them. No cut-off for these calls is given here.
Experiments:
[1] = biological target: Mitogen-activated protein kinase 3 (Homo sapiens) (UniProt P27361); assay: Inhibition of ERK1 (unknown origin) at 1 uM by Z'-Lyte assay relative to control
[2] = test system: HL-60; assay: Antiproliferative activity against human HL60 cells assessed as reduction in cell viability measured after 24 hrs; assay type: functional, cell-based; conditions: HL-60, 24 h
[3] = test system: MKN-74; assay: Antiproliferative activity against human MKN74 cells assessed as reduction in cell viability measured after 24 hrs; assay type: functional, cell-based; conditions: MKN-74, 24 h
[4] = biological target: Mitogen-activated protein kinase 1 (Homo sapiens) (UniProt P28482); assay: Inhibition of ERK2 (unknown origin) at 1 uM by Z'-Lyte assay relative to control
[5] = biological target: Mitogen-activated protein kinase 7 (Homo sapiens) (UniProt Q13164); assay: Inhibition of ERK5 in human MKN74 cells harboring ERK1/2 siRNA assessed as reduction in ERK5 phosphorylation at 1 uM by Western blot analysis; assay type: cell-based
Outline: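 MKN-74 cells were transfected with ERK1/2-specific siRNA or negative-control siRNA, then exposed to compound. ERK1/2, p-ERK1/2, ERK5 and p-ERK5 were read by immunoblotting, with GAPDH as loading control.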

[6] = test system: HeLa; assay: Antiproliferative activity against human HeLa cells assessed as reduction in cell viability measured after 24 hrs; assay type: functional, cell-based
[7] = biological target: Mitogen-activated protein kinase 7 (Homo sapiens) (UniProt Q13164); assay: Inhibition of ERK5 (unknown origin) at 1 uM by Z'-Lyte assay relative to control

Mitogen-activated protein kinase 7 (Homo sapiens), sequence (Q13164 2-816 limits assumed): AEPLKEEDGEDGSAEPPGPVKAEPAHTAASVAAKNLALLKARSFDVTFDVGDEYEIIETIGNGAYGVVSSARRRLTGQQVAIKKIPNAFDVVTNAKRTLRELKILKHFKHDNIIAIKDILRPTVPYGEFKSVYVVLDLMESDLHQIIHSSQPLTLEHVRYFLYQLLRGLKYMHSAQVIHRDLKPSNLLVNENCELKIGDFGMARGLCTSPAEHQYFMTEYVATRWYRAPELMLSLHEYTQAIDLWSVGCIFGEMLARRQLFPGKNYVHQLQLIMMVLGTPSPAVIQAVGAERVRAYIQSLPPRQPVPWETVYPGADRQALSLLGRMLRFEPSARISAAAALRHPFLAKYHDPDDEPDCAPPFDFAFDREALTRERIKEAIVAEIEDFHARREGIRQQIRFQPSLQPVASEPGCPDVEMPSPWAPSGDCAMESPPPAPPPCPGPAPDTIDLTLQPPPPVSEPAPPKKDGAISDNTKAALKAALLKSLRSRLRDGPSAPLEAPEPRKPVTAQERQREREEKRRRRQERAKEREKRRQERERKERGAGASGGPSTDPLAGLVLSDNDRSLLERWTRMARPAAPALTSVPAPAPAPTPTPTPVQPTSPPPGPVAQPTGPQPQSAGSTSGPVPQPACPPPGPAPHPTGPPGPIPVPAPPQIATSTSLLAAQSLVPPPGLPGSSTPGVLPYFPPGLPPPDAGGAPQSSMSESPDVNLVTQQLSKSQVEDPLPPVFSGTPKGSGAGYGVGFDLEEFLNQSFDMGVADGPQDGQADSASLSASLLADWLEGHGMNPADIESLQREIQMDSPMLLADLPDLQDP
Mitogen-activated protein kinase 1 (Homo sapiens), sequence (P28482 whole entry): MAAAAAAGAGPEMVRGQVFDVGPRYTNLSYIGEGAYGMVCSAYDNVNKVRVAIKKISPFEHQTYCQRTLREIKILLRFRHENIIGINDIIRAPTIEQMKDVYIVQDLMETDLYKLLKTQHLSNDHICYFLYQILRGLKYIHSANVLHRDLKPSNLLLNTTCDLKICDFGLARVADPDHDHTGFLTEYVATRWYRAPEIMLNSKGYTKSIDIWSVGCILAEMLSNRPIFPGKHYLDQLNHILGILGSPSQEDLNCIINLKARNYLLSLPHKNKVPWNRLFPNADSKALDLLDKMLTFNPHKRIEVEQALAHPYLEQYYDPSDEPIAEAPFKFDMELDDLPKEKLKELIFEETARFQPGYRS
Mitogen-activated protein kinase 3 (Homo sapiens), sequence (P27361 whole entry): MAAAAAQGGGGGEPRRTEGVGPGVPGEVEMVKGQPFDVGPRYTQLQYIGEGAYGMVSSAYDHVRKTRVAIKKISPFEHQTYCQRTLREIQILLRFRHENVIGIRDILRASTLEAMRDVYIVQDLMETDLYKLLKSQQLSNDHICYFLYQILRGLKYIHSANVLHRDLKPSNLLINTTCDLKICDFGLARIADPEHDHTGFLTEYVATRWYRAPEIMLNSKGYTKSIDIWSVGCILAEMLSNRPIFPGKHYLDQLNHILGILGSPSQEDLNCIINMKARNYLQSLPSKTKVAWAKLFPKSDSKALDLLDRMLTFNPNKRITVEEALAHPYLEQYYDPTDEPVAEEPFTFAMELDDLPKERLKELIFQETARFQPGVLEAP

Row | SMILES | inhibition [1] | IC50 [2] | IC50 [3] | inhibition [4] | inhibition [5] | IC50 [6] | inhibition [7]
1 | CCOc1cc(N2CCC(O)CC2)ccc1Nc1ncc2c(n1)N(C)c1ccccc1C(=O)N2C | < 50% | 10.6 µM | > 50 µM | < 50% | Active | > 50 µM | –
2 | O=C(Nc1ccc2[nH]nc(-c3ccncc3)c2c1)[C@@H]1CCN(CC(=O)N2CCN(c3ccc(-c4ncccn4)cc3)CC2)C1 | 98.8% | 1.06 µM | > 50 µM | 99.2% | inactive | > 50 µM | < 50%

Source: ChEMBL document CHEMBL4342467, “Discovery of a Novel Dual-Target Inhibitor of ERK1 and ERK5 That Induces Regulated Cell Death to Overcome Compensatory Mechanism in Specific Tumor Types” (J Med Chem, 2020)
